Compound activity as filed in PubChem.
NadD inh: blocks S. aureus nicotinate mononucleotide adenylyltransferase. purified NadD enzyme, colorimetric absorbance read-out. inhibition, % at 20 µM. actives 0.78% (n = 360,000). AID 602399; in the data active means inhibition above about 26%
rCAG binder-1: binds r(CAG) RNA repeats; inhibition, % at 3 µM; actives 1.3% (n = 370,000); AID 651821; r(CAG) RNA repeat, TO-PRO-1 dye displacement fluorescence;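 active means inhibition above the plate cutoff, the mean of all test compounds on that plate plus 3 SD, cut at about 35% in these data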;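 further: higher means more dye released from RNA so lower well fluorescence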
LMPTP block: blocks human LMPTP phosphatase | recombinant LMPTP-A, OMFP fluorogenic substrate, fluorescence intensity | inhibition, % at 20 µM | actives 0.22% (n = 360,000) | AID 651560;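 active means compounds that cut the enzyme signal by at least half of the control window in the single-dose screen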
Target sequence (P24666 whole entry, looked up): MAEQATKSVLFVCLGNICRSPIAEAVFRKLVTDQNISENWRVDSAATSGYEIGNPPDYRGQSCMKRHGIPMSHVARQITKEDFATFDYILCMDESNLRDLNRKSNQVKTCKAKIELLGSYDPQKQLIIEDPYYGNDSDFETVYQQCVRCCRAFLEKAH
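Test system – LMPTP-A phosphatase enzyme · Quantity – 0.625 nM LMPTP-A final · Reagent – OMFP substrate, 400 µM final · Dosing – one test concentration per compound, 20 µM, with 3% DMSO overall · Timing – 50 min enzyme reaction at room temperature, protected from light · Detection – fluorescence intensity · Controls – substrate-only low control, DMSO enzyme-plus-substrate high control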
Scp-1 inhibitor: inhibitors of human Scp-1 phosphatase. actives 0.88% (n = 340,000). AID 493091. inhibition, % at 20 µM. Recombinant Scp1, phosphopeptide, malachite green phosphate absorbance;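 active means inhibition above about 50% at 20 µM, limit read from the data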
Target sequence (Q9GZU7 76-261 limits assumed): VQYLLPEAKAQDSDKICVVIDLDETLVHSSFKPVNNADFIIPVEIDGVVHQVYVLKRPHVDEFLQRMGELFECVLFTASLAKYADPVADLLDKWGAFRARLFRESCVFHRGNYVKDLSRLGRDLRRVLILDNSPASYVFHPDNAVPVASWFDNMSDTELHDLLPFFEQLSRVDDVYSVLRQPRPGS
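assay system = SCP-1 phosphatase catalytic domain, residues 76-261 | buffer or medium = 50 mM Tris acetate pH 5.5, 0.005% Tween-20, 10 mM MgCl2 | incubation = enzyme reaction 45 min at room temperature, colour 5 min, stabilisation 30 min | signal = Phosphate-binding colour reagent, absorbance read at 630 nm | measure = % inhibition at 20 µM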
STEP inh: blocks human striatal-enriched tyrosine phosphatase; inhibition, % at 20 µM; recombinant STEP, OMFP fluorogenic substrate, fluorescence; P54829; actives 0.25% (n = 360,000);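 active means inhibition at 20 µM, scaled per plate between control wells, above about 37%, limit read from the data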
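Material: STEP (striatal-enriched tyrosine phosphatase) enzyme, cell-free; Compound dosing: 20 µM single dose in 1% DMSO; Technique: fluorescence read at 480 nm ex / 540 nm em; Times: reaction 20 min, ambient temperature; Medium: 50 mM Bis-Tris pH 6.0 with 2.5 mM DTT and 0.005% Tween 20; Also added: OMFP at 25 µM.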
rCAG binder conf: r(CAG) RNA repeat binding, confirmation; TO-PRO-1 dye displacement fluorescence; shares compounds with rCAG binder-1; AID 652065; inhibition, % at 3 µM; actives 70% (n = 4,300);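 active means inhibition above a per-plate cutoff, the mean inhibition of sample wells plus 3 SD, cut at about 35% in these data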;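 further: loss of TO-PRO-1 fluorescence as compound displaces dye from 1x1 AA loop RNA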
DNA CAG counter: DNA CAG dye complex inhibition counter-screen | shares compounds with rCAG binder-1 | d(CAG) DNA oligo TO-PRO-1 dye displacement, fluorescence | inhibition, % at 3 µM | actives 94% (n = 4,300) | AID 652068;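 active means inhibition above its plate's cutoff, the mean test-well inhibition plus 3 SD, cut at about 4.8% in these data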;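 further: hits displace the dye from DNA and so lower well fluorescence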
DNA CAG DR: counter-screen for rCAG binders: inhibitors of DNA CAG TO-PRO-1 complex | shares compounds with rCAG binder-1 | DNA CAG/GTC duplex TO-PRO-1 dye displacement fluorescence | IC50, µM | actives 20% (n = 250) | AID 686960; in the data active means IC50 below about 10 µM
dCAG DNA bind: inhibits DNA CAG/GTC TO-PRO-1 complex, rCAG binder counter-screen. shares compounds with rCAG binder-1. d(CAG) DNA duplex TO-PRO-1 dye displacement, fluorescence. IC50, µM. actives 80% (n = 30). AID 720649
rCAG binder-2: binds r(CAG) RNA repeats in late stage dose response; shares compounds with rCAG binder-1; IC50, µM; r(CAG) RNA TO-PRO-1 dye displacement, fluorescence; actives 100% (n = 30)
Numbers stand for hits; - = inactive; . = no result given. A selection: hits, their analogues and other compounds. The true share with any hit is near 2.6%. Unless noted, how the calls were made is not given here.

SMILES	NadD inh	rCAG binder-1	LMPTP block	Scp-1 inhibitor	STEP inh	rCAG binder conf	DNA CAG counter	others
O=C(Nc1nnc(-c2cccs2)o1)C1CC1	-	-	-	-	-	.	.
COc1ccc(-c2cc(C(=O)NN=Cc3cccn3C)[nH]n2)cc1	.	-	.	.	.	.	.
COc1ccc(-n2c(SCC(=O)Nc3ccc(S(=O)(=O)Nc4nccs4)cc3)nnc2-c2ccco2)cc1	.	74.2	.	.	.	69.0	30.4
CCCCCCCCOC(=O)c1cc([N+](=O)[O-])c(Sc2ncnc3nc[nH]c23)c([N+](=O)[O-])c1	-	37.5	-	-	-	40.2	18.9
Cc1ccc(CSc2nc3c(c(SCC(=O)O)n2)CCCC3)cc1	-	36	-	-	-	-	5.7
C=CCN(c1ccccc1)S(=O)(=O)c1cccc(C(=O)Nc2nnc(SCC)s2)c1	-	51.6	-	-	-	57.7	17.1
Cc1ccc(NC(=O)Nc2nnc(-c3ccncc3)s2)cc1C	-	60	-	-	-	49	17
Cc1c(NC(=O)C2CCCN(S(=O)(=O)c3ccc(C(C)(C)C)cc3)C2)c(=O)n(-c2ccccc2)n1C (centres undefined)	.	-	.	.	.	.	.
Cc1nc(N2CCN(C)CC2)c2cc(-c3ccccc3)sc2n1	-	-	-	-	-	.	.
O=C(CCN1C(=O)S/C(=C/c2ccc(F)cc2)C1=O)Nc1ccc(O)c(C(=O)O)c1	-	51	-	-	-	36	9.1
CC(=O)Nc1ccc(S(=O)(=O)Nc2nc3ccccc3nc2Nc2ccccc2)cc1	-	47	-	-	-	40	9.6
O=C(Nc1cccc(C(F)(F)F)c1)c1cccc(NS(=O)(=O)c2ccc(O)c(C(=O)O)c2)c1	-	79.2	-	-	-	62.2	23.7
COc1ccc(NC(=O)c2cc(-c3ccco3)nc3ccccc23)cc1	-	-	-	-	-	.	.
COC(=O)[C@]12C[C@H](CC(=O)NCCC(C)C)C(=O)N(CCc3ccc(OC)c(OC)c3)C1=C[C@H](COCc1ccccc1)O[C@@H]2C	.	-	.	.	.	.	.
C/C(=N/NC(=O)c1sc(NS(=O)(=O)c2ccccc2)nc1C)c1sc(N)nc1C	-	79	-	-	-	-	-
CCc1nc2ccc(C(=O)NCCc3ccc(OC)c(OC)c3)cc2nc1CC	-	-	-	-	-	.	.
Cc1c(CC(=O)N[C@@H](CCCNC(N)=O)C(=O)O)c(=O)oc2cc3oc4c(c3cc12)CCCC4	-	-	-	.	-	.	.
COc1cc(-c2cc(C(=O)Nc3cc(S(=O)(=O)N4CCOCC4)ccc3O)c3ccccc3n2)cc(OC)c1OC	-	72.2	-	-	-	74.4	34.6
O=C(COc1ccc2c(c1)oc(=O)c1ccccc12)NC(Cc1ccc(Cl)cc1)C(=O)O (centres undefined)	-	55.9	-	-	-	56.2	18.8
CC(=O)Nc1ccc(S(=O)(=O)N2CCN(c3cc(C)nc4ccccc34)CC2)cc1	-	-	-	-	-	.	.
O=C(Cc1ccc(-n2cccc2)cc1)NC1CCCCC1	-	-	-	-	-	.	.
CCOc1ccc(-n2c(SCC(=O)Nc3ccc(S(=O)(=O)Nc4nccs4)cc3)nnc2-c2ccccc2)cc1	.	80.3	.	.	.	72.5	38.4
Cc1ccc(S(=O)(=O)Nc2ccccc2C(=O)OC(C)C(=O)Nc2ccc3ccccc3c2)cc1[N+](=O)[O-] (centres undefined)	-	39	-	-	-	42	17
CC1(C(=O)NS(=O)(=O)c2cccc(OC(F)F)c2)CCN1C(=O)c1ccccc1CCc1ccccc1 (centres undefined)	-	60.8	-	.	-	54.2	17.0
C/C(=C/c1c[n+](Cc2ccc3c(c2)OCO3)c(N)[nH]1)Cn1[nH]c(=O)n(-c2ccccc2)c1=O	.	-	.	.	.	.	.
SMILES	NadD inh	rCAG binder-1	LMPTP block	Scp-1 inhibitor	STEP inh	rCAG binder conf	DNA CAG counter	others
O=C(O)[C@H](Cc1ccccc1)NC(=O)C(c1ccccc1)(c1ccccc1)c1ccccc1	-	37.9	-	-	-	53.1	12.9
Cc1cc(C)c2nc(N3C(=O)C(O)=C(C(=O)c4ccco4)C3c3ccc(O)cc3)sc2c1 (centres undefined)	-	84.5	-	-	-	80.8	43.3
Cc1ccc(CNC(=O)C2CC(c3cccc(F)c3)=NO2)cc1 (centres undefined)	-	-	-	-	-	.	.
COc1ccc(N2CCN(CCCNC(=O)COc3ccc(C)cc3)CC2)cc1	.	-	.	.	.	.	.
CCCCCCCCC(=O)NNC(=O)c1c(O)c2ccccc2n(CCC)c1=O	-	-	-	-	-	.	.
COc1cccc(C(=O)N[C@H](C(=O)N2CCC[C@H]2C(=O)NC2CCCC2)C2CCCCC2)c1	.	-	.	.	.	.	.
C/C(=N\NC(=O)c1cc2ccccc2cc1O)c1cccs1	-	49.6	-	-	-	-	-
CC1(C)Cc2c(sc(NC(=O)/C=C/C(=O)O)c2C#N)CO1	-	-	-	-	-	.	.
COc1cc2c(cc1NC(=O)c1ccc(C)c([N+](=O)[O-])c1)oc1ccccc12	-	-	-	-	-	.	.
CCOC(=O)CC1=NN(c2ccccc2)C(=O)/C1=C\c1ccc(OC)cc1OC	-	65.1	-	-	-	-	5.3
Cc1ccc2nc(N3C(=O)C(O)=C(C(=O)c4ccco4)C3c3ccc(O)cc3)sc2c1 (centres undefined)	-	66.9	-	.	-	49.6	15.5
CCSC1=N/C(=C\c2ccc(-c3ccccc3[N+](=O)[O-])o2)C(=O)S1	-	-	-	-	-	.	.
COc1ccc(/C=C2\Oc3cc(OCC(=O)N4CCC[C@H]4C(=O)O)ccc3C2=O)c(OC)c1	-	.	-	-	-	.	.
COc1ccc(-c2nn(-c3ccccc3)cc2/C=N/Nc2cccc(C(=O)O)c2)cc1	-	37.3	-	-	-	48.0	20.0
O=C(/C=C/c1ccccc1)c1cc(Br)ccc(=O)c1O	-	51	-	-	-	41	17
COc1cc(NC(=O)C2CCCN(S(=O)(=O)c3ccc(Br)s3)C2)cc(OC)c1 (centres undefined)	.	-	.	.	.	.	.
Cc1nn(-c2ccccc2)c(Cl)c1/C=N/NS(=O)(=O)c1ccc(Br)cc1	-	48	-	-	-	42	11
CCC(NC(=O)c1cccc2c1C(=O)N(Cc1cccnc1)C2)c1ccccc1 (centres undefined)	.	-	.	.	.	.	.
COc1ccc(CN2C/C(=C/C3=CCCCC3)N(C(=O)OCc3ccccc3)C2=N)c(OC)c1	.	-	.	.	.	.	.
